# Measurements of several laboratories.
# Each line is one published result; the experiments were not run side by side.
# BCHE: Cholinesterase (BCHE, Equus caballus, UniProt P81908)
# PTGS1: Prostaglandin G/H synthase 1 (PTGS1, Ovis aries, UniProt P05979)
# AGTR2: Type-2 angiotensin II receptor (AGTR2, Homo sapiens, UniProt P50052)
SMILES,target,test,setting,inhibition
COc1cc2c(cc1OC)C(=O)N(CC1CCN(Cc3ccc(F)nc3)CC1)C2,BCHE,"enzyme activity, inhibitor, Ellman",1 µM,-4.8%
CC(C)N1CCC[C@H]1CNC(=O)c1cn(C2CCCC2)c(=O)c2c1c1ccccc1n2C,"Androgen receptor (Ar, Rattus norvegicus, UniProt P15207)","ligand displacement, radioligand",10 µM,11%
Cc1ncc(C)n2nc(/C=C/c3nc(N4CCCC4)cc(N4CCOCC4)n3)nc12,"cGMP-inhibited 3',5'-cyclic phosphodiesterase 3B (PDE3B, Homo sapiens, UniProt Q13370)","enzyme activity, inhibitor",10 µM,15%
Nc1ccc(-c2nc3ccccc3s2)c(-c2ccc(O)cc2)c1,PTGS1,"enzyme activity, inhibitor, absorbance",10 µM,14.2%
Cn1cc(-c2cccc(N3CCc4c(sc5c4CC(C)(C)C5)C3=O)c2CO)cc(Nc2ccncn2)c1=O,"Serine/threonine-protein kinase MRCK alpha (CDC42BPA, Homo sapiens, UniProt Q5VT25)","enzyme activity, inhibitor",1 µM,6%
Nc1ccc(-c2nc3ccccc3s2)c(-c2cccc(O)c2)c1,PTGS1,"enzyme activity, inhibitor, absorbance",10 µM,27.7%
COc1cc2c(cc1OC)C(=O)N(Cc1ccc(F)nc1)C2,BCHE,"enzyme activity, inhibitor, Ellman",1 µM,-6.8%
COCc1c(-c2cc3cc(C)cc(OC)c3s2)c2c(N)ncnn2c1CN1CCNC(=O)C1,AGTR2,"ligand displacement, radioligand",10 µM,9%
COc1cc2c(cc1OC)C(=O)N(Cc1nccc3ccccc13)C2,BCHE,"enzyme activity, inhibitor, Ellman",1 µM,2%
c1ccc(C(NCCNC(c2ccccc2)c2ccccc2)c2ccccc2)cc1,AGTR2,cell-free assay,10 µM,14%
Cc1ccc(-c2nc3ccccc3s2)c(-c2cccc(O)c2)c1,PTGS1,"enzyme activity, inhibitor, absorbance",10 µM,11.7%
COc1cc2c(cc1OC)C(=O)N(Cc1ccncc1)C2,BCHE,"enzyme activity, inhibitor, Ellman",1 µM,-0.7%
CS(=O)(=O)c1ccc(-c2ncccc2-c2nc3ccccc3s2)cc1,PTGS1,"enzyme activity, inhibitor, absorbance",10 µM,21.5%
COc1cc2c(cc1OC)C(=O)N(Cc1ccc3ccccc3n1)C2,BCHE,"enzyme activity, inhibitor, Ellman",1 µM,-0.7%
NS(=O)(=O)c1ccc(-c2ncc(Cl)cc2-c2nc3ccccc3s2)cc1,PTGS1,"enzyme activity, inhibitor, absorbance",10 µM,6.6%
O=C(Nc1cccnn1)N1CCN([C@@H]2CCOc3cc(C(F)(F)F)ccc32)CC1,AGTR2,cell-free assay,20 µM,0%
Cn1cc(-c2cc(F)cc(N3CCn4c(cc5c4CCCC5)C3=O)c2CO)cc(Nc2ccc(N3CCN(C4COC4)CC3)cn2)c1=O,"Dual specificity mitogen-activated protein kinase kinase 3 (MAP2K3, Homo sapiens, UniProt P46734)","enzyme activity, inhibitor",0.1 µM,-12%
COc1cc2c(cc1OC)C(=O)N(CC1CCN(Cc3ccccn3)CC1)C2,BCHE,"enzyme activity, inhibitor, Ellman",1 µM,5.4%
CN(C)Cc1ccc(-c2nc3ccccc3s2)c(-c2ccc(O)cc2)c1,PTGS1,"enzyme activity, inhibitor, absorbance",10 µM,14.2%
COc1ccc2[nH]cc(CCN3Cc4cc(OC)c(OC)cc4C3=O)c2c1,BCHE,"enzyme activity, inhibitor, Ellman",1 µM,19%
CS(=O)(=O)c1ccc(-c2ncc(Cl)cc2-c2nc3ccccc3s2)cc1,PTGS1,"enzyme activity, inhibitor, absorbance",10 µM,0%
C#Cc1n[nH]c2c(-c3cn(C(C)c4ccccn4)c(=O)[nH]c3=O)cc(F)cc12 (stereo not shown),"Serine/threonine-protein kinase MARK1 (MARK1, Homo sapiens, UniProt Q9P0L2)","enzyme activity, inhibitor",1 µM,11.2%
